Measured values as given in ChEMBL document CHEMBL2046306, “Synthesis of 6-substituted 9-methoxy-11H-indeno[1,2-c]quinoline-11-one derivatives as potential anticancer agents” (Bioorg Med Chem, 2012).
Calls of active or inactive are those of the source. The calls are words filed in the database; no cut-off is given here.

Assays:
NCI-H460 [1] = assay: Antiproliferative activity against human NCI-H460 cells assessed as growth at 100 uM after 48 hrs by alamar blue assay; type: functional; settings: NCI-H460, 48 h, read-out: Activity
Method in brief: (§1)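 Single-dose prescreen in a three-line NCI panel (NCI-H460, MCF7, SF-268). Cells were inoculated and preincubated on microtiter plates, then exposed to test agent at 100 μM for 48 h. Alamar blue end-point. Growth is expressed as percent of untreated control cells.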

IGROV-1 = assay: Growth inhibition of human IGROV1 cells after 48 hrs by sulforhodamine B assay; type: functional; settings: IGROV-1, 48 h
Method in brief: (§2)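 NCI 60-line screen. Cells grown in RPMI 1640 with 5% FBS and 2 mM L-glutamine, seeded at 5000–40,000 cells/well, preincubated 24 h at 37 °C. Five 10-fold dilutions added, highest well concentration 10E-4 M. Incubated 48 h in 5% CO₂ at 100% humidity. Sulforhodamine B read-out by optical density; GI50 taken from dose-response curves versus control.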

SF-268 = assay: Antiproliferative activity against human SF268 cells assessed as growth at 100 uM after 48 hrs by alamar blue assay; type: functional; settings: SF-268, 48 h, read-out: Activity; method in brief: as §1
CCRF-CEM = assay: Growth inhibition of human CCRF-CEM cells after 48 hrs by sulforhodamine B assay; type: functional; method in brief: as §2
SR = assay: Growth inhibition of human SR cells after 48 hrs by sulforhodamine B assay; type: functional
Method in brief: (§3)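 NCI 60-line screen. Cells grown in RPMI 1640 with 5% FBS and 2 mM L-glutamine, seeded at 5000-40,000 cells/well and preincubated 24 h at 37 °C. Compounds added at five 10-fold dilutions, highest well concentration 10E-4 M. Exposure 48 h in 5% CO2 at 100% humidity. Endpoint is sulforhodamine B with optical density read-out. GI50 is the concentration giving 50% growth inhibition versus control.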

NCI-H460 [2] = assay: Cell cycle arrest in human NCI-H460 cells assessed as accumulation at S phase at 5 uM after 24 hrs by propidium iodide staining-based flow cytometric analysis (reference value: 14.3 +/- 1.9%); type: functional
NCI-H460 [3] = assay: Induction of apoptosis in human NCI-H460 cells assessed as induction of caspase 8 activity after 24 hrs by Western blot analysis; type: functional, cell-based
Method in brief: (§4)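 Treated H460 cells washed in cold PBS and lysed 30 min on ice in Tris-HCl pH 7.5/NP-40 buffer with protease and phosphatase inhibitors. Lysate spun at 12,000g. Protein measured by Bradford; 20 µg resolved on 10% SDS-PAGE and transferred to PVDF. Blocked with 5% milk, then primary antibody 2 h and secondary 30 min. Detected by ECL for PARP, procaspase-3 and procaspase-8.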

NCI-H460 [4] = assay: Induction of apoptosis in human NCI-H460 cells assessed as cell shrinkage at 10 uM after 24 hrs by light microscopic analysis relative to control; type: functional, cell-based
Method in brief: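 H460 cells exposed to DMSO or compound (1.0-10.0 μM) for 24 h at 37 °C, then photographed under a light microscope for morphology.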

HCT-116 = assay: Growth inhibition of human HCT116 cells after 48 hrs by sulforhodamine B assay; type: functional; settings: HCT-116, 48 h; method in brief: as §2
NCI-H460 [5] = assay: Cell cycle arrest in human NCI-H460 cells assessed as accumulation at G2/M phase at 1 uM after 24 hrs by propidium iodide staining-based flow cytometric analysis (reference value: 18.6 +/- 1.7%); type: functional
NCI-H460 [6] = assay: Cell cycle arrest in human NCI-H460 cells assessed as accumulation at G2/M phase at 10 uM after 24 hrs by propidium iodide staining-based flow cytometric analysis (reference value: 18.6 +/- 1.7%); type: functional
NCI-H460 [7] = assay: Cell cycle arrest in human NCI-H460 cells assessed as accumulation at S phase at 1 uM after 24 hrs by propidium iodide staining-based flow cytometric analysis (reference value: 14.3 +/- 1.9%); type: functional
U-251 = assay: Growth inhibition of human U251 cells after 48 hrs by sulforhodamine B assay; type: functional; settings: U-251, 48 h; method in brief: as §3
NCI-H460 [8] = assay: Induction of apoptosis in human NCI-H460 cells assessed as accumulation at sub-G1 phase at 1 uM after 24 hrs by propidium iodide staining-based flow cytometric analysis (reference value: 0.9 +/- 0.3%); type: functional
NCI-H460 [9] = assay: Cell cycle arrest in human NCI-H460 cells assessed as accumulation at G2/M phase at 5 uM after 24 hrs by propidium iodide staining-based flow cytometric analysis (reference value: 18.6 +/- 1.7%); type: functional
NCI-H460 [10] = assay: Cell cycle arrest in human NCI-H460 cells assessed as accumulation at G1 phase at 1 uM after 24 hrs by propidium iodide staining-based flow cytometric analysis (reference value: 66.2 +/- 2.1%); type: functional
NCI-H460 [11] = assay: Cell cycle arrest in human NCI-H460 cells assessed as accumulation at G1 phase at 5 uM after 24 hrs by propidium iodide staining-based flow cytometric analysis (reference value: 66.2 +/- 2.1%); type: functional
NCI-H460 [12] = assay: Induction of apoptosis in human NCI-H460 cells assessed as accumulation at sub-G1 phase at 5 uM after 24 hrs by propidium iodide staining-based flow cytometric analysis (reference value: 0.9 +/- 0.3%); type: functional
Nucleic Acid [13] = assay: Binding affinity to Escherichia coli pBR322 assessed as DNA unwinding at 1000 uM after 12 hrs by ethidium bromide staining-based agarose gel electrophoresis; type: nucleic-acid assay
Method in brief: (§5)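 Negatively supercoiled pBR322 plasmid (400 ng) incubated with the test compound in TE buffer, pH 8.0, for 12 h at room temperature. Loading buffer contained sarkosyl, bromophenol blue and glycerol. Samples run on 1% agarose at 6 V/cm for 2.5 h in TAE, pH 8.5. Ethidium bromide stain, imaged under UV; unwinding read as reduced mobility of form I DNA.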

NCI-H460 [14] = assay: Induction of apoptosis in human NCI-H460 cells assessed as induction of caspase 3 activity after 24 hrs by Western blot analysis; type: functional, cell-based; method in brief: as §4
SK-MEL-5 = assay: Growth inhibition of human SK-MEL-5 cells after 48 hrs by sulforhodamine B assay; type: functional; settings: SK-MEL-5, 48 h; method in brief: as §3
DU-145 = assay: Growth inhibition of human DU145 cells after 48 hrs by sulforhodamine B assay; type: functional; settings: DU-145, 48 h; method in brief: as §2
NCI-H460 [15] = assay: Cell cycle arrest in human NCI-H460 cells assessed as accumulation at G1 phase at 10 uM after 24 hrs by propidium iodide staining-based flow cytometric analysis (reference value: 66.2 +/- 2.1%); type: functional
NCI-H460 [16] = assay: Induction of apoptosis in human NCI-H460 cells assessed as accumulation at sub-G1 phase at 10 uM after 24 hrs by propidium iodide staining-based flow cytometric analysis (reference value: 0.9 +/- 0.3%); type: functional
NCI-H460 [17] = assay: Cell cycle arrest in human NCI-H460 cells assessed as accumulation at S phase at 10 uM after 24 hrs by propidium iodide staining-based flow cytometric analysis (reference value: 14.3 +/- 1.9%); type: functional
MCF7 = assay: Antiproliferative activity against human MCF7 cells assessed as growth at 100 uM after 48 hrs by alamar blue assay; type: functional; settings: MCF7, 48 h, read-out: Activity; method in brief: as §1
Nucleic Acid [18] = assay: Binding affinity to Escherichia coli pBR322 assessed as DNA unwinding at 10 to 100 uM after 12 hrs by ethidium bromide staining-based agarose gel electrophoresis; type: nucleic-acid assay; method in brief: as §5
[19] = Growth inhibition of human Hs 578T cells after 48 hrs by sulforhodamine B assay; type: functional; method in brief: as §2
NCI-H460 [20] = assay: Induction of apoptosis in human NCI-H460 cells assessed as PARP cleavage after 24 hrs by Western blot analysis; type: functional, cell-based; method in brief: as §4
NCI-H460 [21] = assay: Growth inhibition of human NCI-H460 cells after 48 hrs by sulforhodamine B assay; type: functional; settings: NCI-H460, 48 h; method in brief: as §2
A549 = assay: Growth inhibition of human A549 cells after 48 hrs by sulforhodamine B assay; type: functional, cell-based; settings: A549, 48 h; method in brief: as §2

GI50 (CCRF-CEM): 3.39 µM
GI50 (HCT-116): 1.26 µM
GI50 (U-251): 1.1 µM
Activity (Nucleic Acid [13]): inactive
GI50 (SK-MEL-5): 3.89 µM
GI50 (DU-145): 6.61 µM
Activity (Nucleic Acid [18]): Active
GI50 (NCI-H460 [21]): 1.33 µM
GI50 (A549): 1.86 µM
SMILES: COc1ccc2c(c1)C(=O)c1c-2c(NCCCN(C)C)nc2ccccc12
growth at 100 µM (NCI-H460 [1]): 0%
GI50 (IGROV-1): 6.92 µM
growth at 100 µM (SF-268): 0%
GI50 (SR): 1.1 µM
Activity (NCI-H460 [2]): 9.1%
Activity (NCI-H460 [3]): Dose-dependent effect
Activity (NCI-H460 [4]): Active
Activity (NCI-H460 [5]): 28.1%
Activity (NCI-H460 [6]): 21.5%
Activity (NCI-H460 [7]): 10.1%
Activity (NCI-H460 [8]): 3.7%
Activity (NCI-H460 [9]): 33.5%
Activity (NCI-H460 [10]): 58.1%
Activity (NCI-H460 [11]): 49.2%
Activity (NCI-H460 [12]): 8.2%
Activity (NCI-H460 [14]): Dose-dependent effect
Activity (NCI-H460 [15]): 41.4%
Activity (NCI-H460 [16]): 25.3%
Activity (NCI-H460 [17]): 11.8%
growth at 100 µM (MCF7): 0%
GI50 [19]: 3.72 µM
Activity (NCI-H460 [20]): Dose-dependent effect
